Test results reported in PubChem BioAssay.
Records with an inconclusive call do not appear.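 The calls were made as follows, unless noted: active = inhibition over a set limit, the all-compound mean plus 3 SD, in both replicate runs; inconclusive = over that limit in just one replicate run; inactive = at or under that limit in both runs.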

Assays:
[1] = S. cerevisiae growth inhibition in permissive medium (OD615), pilot counter-assay for S. cerevisiae lifespan shortening project, permissive growth control (AID 705;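 active = growth inhibition above 25% in both replicates, a cutoff set 3 SD above the mean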); settings: OD615, 24 h, at 10 µM, stronger effect = higher value
In short: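 System – S. cerevisiae with engineered DeaD lifespan system · Buffer or medium – SC raffinose/galactose permissive medium · Schedule – cells pre-grown 4 h, then 24 h compound exposure, 30 °C humidified · Technique – culture turbidity as optical density at 615 nm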

[2] = S. cerevisiae growth inhibition in restrictive medium, OD615, pilot screen, restrictive growth control, yeast lifespan reduction project (AID 706;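 active = growth inhibition above a set limit, 3 SD over mean compound inhibition, in both replicates, cut at about 43% in these data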;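 also: modified DeaD lifespan yeast strain shifted to restrictive glucose medium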); settings: OD615, 48 h, at 10 µM, stronger effect = higher value
In short: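 Material: engineered S. cerevisiae DeaD strain / Medium: glucose-based CSMM-D restrictive medium / Compound: single dose of 10 µM compound final, 0.25% DMSO / Timing: 4 h pre-incubation, 48 h exposure at 30 °C / Technique: OD615 absorbance reading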

[3] = doxorubicin toxicity protection in MRP-1 cells – H69AR cells, CellTiter-Glo, duplicate, MRP-1 activator project, pilot screen (AID 807;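 active = viability increase at or above a cutoff of the median across tested compounds plus 3 SD, cut at about 8.5% in these data, passing the limit was not always enough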;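 also: compound pretreatment 18-22 h then 72 h combined with doxorubicin; 0% = doxorubicin alone and 100% = vehicle without doxorubicin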); settings: H69AR viability with doxorubicin, CellTiter-Glo luminescence; at 10 µM; stronger effect = higher value
[4] = viability of HCT116 without oncogenic beta-catenin – human colon tumor cells, pilot screen (AID 823;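 active = cell viability at or below a set limit in both duplicate runs, the limit being the all-compound median minus 4 SD, cut at about 23% in these data, passing the limit was not always enough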;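 also: 0% = wells killed by 20 µM Hyamine and 100% = untreated DMSO cell wells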); settings: HCT116 beta-catenin knockout viability, CellTiter-Glo, 60 h; at 10 µM; stronger effect = lower value
[5] = viability of PTEN-null HCT116 cells – cell-based, HCT116 clonal line, CellTiter-Glo, pilot screen (AID 824;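 active = viability at or below 27.92% in each of two runs, the all-compound median minus 4 SD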;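 also: 0% = 20 µM Hyamine control and 100% = vehicle cell control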); settings: HCT116 PTEN-deleted viability, 60 h, at 10 µM, stronger effect = lower value
[6] = RAM pathway blockade in budding yeast – dse1pr::URA3 reporter, 5-FOA selection, pilot screen (AID 869);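 also: 0% = DMSO wells with no growth and 100% = 10 µM 1-NA-PP1 with full growth; RAM network block rescues cells from 5-FOA so hits raise OD615 growth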; settings: S. cerevisiae dse1pr::URA3 5-FOA growth, OD615, 2 d; at 10 µM; stronger effect = higher value; strain carries analog-sensitive mutant Cbk1 kinase
[7] = RAM signaling pathway blockade in yeast – S. cerevisiae, Pdr1DBD-CYC8 efflux-inhibited sensitized strain, primary screen (AID 1298;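 active = RAM network inhibition above 8.4% in each of two replicates, 3 SD over the compound average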;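 also: 0% = DMSO untreated cells without growth and 100% = 10 µM 1-NA-PP1 full growth; higher means more yeast growth rescued from 5-FOA killing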); settings: S. cerevisiae cbk1-as DSE1-URA3 strain, 5-FOA growth OD615, 2 d; at 50 µM; stronger effect = higher value

CC(C)(C)n1nc2c(c1NC(=O)c1ccccc1F)CS(=O)C2 (stereo not given)
inactive: growth inhibition [1] 1.35% | growth inhibition [2] 0.655% | viability increase [3] 0.62% | viability [4] 101% | viability [5] 101% | inhibition [6] 1.66% | RAM network inhibition [7] 1.67%

Cc1cc2n(c1)CCn1c(C)ccc1-2
inactive: growth inhibition [1] 18.4% | growth inhibition [2] 14.5% | viability increase [3] -2.98% | viability [4] 97.8% | viability [5] 96.9% | inhibition [6] 1.99% | RAM network inhibition [7] 2.57%

Brc1ccc(-c2nnc(-c3ccccc3Br)o2)cc1
inactive: growth inhibition [1] 0.385% | growth inhibition [2] -1.09% | viability increase [3] -1.12% | viability [4] 87.9% | viability [5] 79.2% | inhibition [6] 2.09% | RAM network inhibition [7] 11.3%

Cn1c(C(=O)N2CCC(C(N)=O)CC2)cc2c(=O)n(C)c3ccccc3c21
inactive: growth inhibition [1] -2.25% | growth inhibition [2] 1.93% | viability increase [3] -0.97% | viability [4] 110% | viability [5] 99.3% | inhibition [6] 0.085% | RAM network inhibition [7] 2.21%

O=C(O)CCc1nnc2n(Cc3ccc(F)cc3)c(=O)c3ccccc3n12
inactive: growth inhibition [1] -4.64% | growth inhibition [2] 5.36% | viability increase [3] -0.62% | viability [4] 99.2% | viability [5] 90.8% | inhibition [6] 1.04% | RAM network inhibition [7] 1.56%

Cc1onc(-c2ccccc2Cl)c1C(=O)NCC1CCCO1 (stereo not given)
inactive: growth inhibition [1] -0.6% | growth inhibition [2] 3.56% | viability increase [3] -1.44% | viability [4] 88.7% | viability [5] 95.8% | inhibition [6] 1.24% | RAM network inhibition [7] -0.74%

CCOc1ccc(NC(=O)CN(c2ccc(OC)cc2)S(C)(=O)=O)cc1
inactive: growth inhibition [1] 6.96% | growth inhibition [2] -0.54% | viability increase [3] 0.19% | viability [4] 98.1% | viability [5] 98.8% | inhibition [6] 1.7% | RAM network inhibition [7] 4.91%

CCOCCOCN(C#N)c1nc(OC)nc(N(C)C)n1
inactive: growth inhibition [1] -5.92% | growth inhibition [2] 0.69% | viability increase [3] 1.74% | viability [4] 102% | viability [5] 99.9% | inhibition [6] 0.555% | RAM network inhibition [7] 2.46%

C=CCOC(=O)C1=C(C)NC(=O)NC1c1ccc(OC(=O)c2ccco2)c(OC)c1 (stereo not given)
inactive: growth inhibition [1] -6.37% | growth inhibition [2] -18.3% | viability increase [3] -0.16% | viability [4] 93.6% | viability [5] 96.4% | inhibition [6] 0.145% | RAM network inhibition [7] 2.71%

O=c1c2ccccc2ncn1-c1ccc2c(c1)OCCO2
inactive: growth inhibition [1] -2.29% | growth inhibition [2] -19.6% | viability increase [3] -0.34% | viability [4] 101% | viability [5] 94% | inhibition [6] 0.6% | RAM network inhibition [7] 0.78%

COCCCNC(=O)c1c(F)c(F)c(F)c(F)c1F
inactive: growth inhibition [1] -11.2% | growth inhibition [2] -2.95% | viability increase [3] -1.94% | viability [4] 95.7% | viability [5] 92.9% | inhibition [6] 0.09% | RAM network inhibition [7] -0.98%

CC1CCCC(NC(=O)CSc2nnnn2C)C1C (stereo not given)
inactive: growth inhibition [1] -6.17% | growth inhibition [2] -10.1% | viability increase [3] 1.61% | viability [4] 95.5% | viability [5] 101% | inhibition [6] 1.29% | RAM network inhibition [7] 2.27%

COc1ccc(Cl)cc1NC(=O)c1nc2nc(C)cc(C(F)F)n2n1
inactive: growth inhibition [1] -3.76% | growth inhibition [2] -10.8% | viability increase [3] -4.12% | viability [4] 94.4% | viability [5] 88.4% | inhibition [6] 2.35% | RAM network inhibition [7] 2.1%

Oc1c(C(c2ccc(F)cc2)N2CCc3ccccc3C2)sc2ncnn12 (stereo not given)
inactive: growth inhibition [1] -5.9% | growth inhibition [2] -6.98% | viability increase [3] 4.08% | viability [4] 103% | viability [5] 91.7% | inhibition [6] 2.67% | RAM network inhibition [7] 3.09%

CCOC(=O)CC(=O)Nc1ccc(C(=O)OCC)cc1
inactive: growth inhibition [1] 4.17% | growth inhibition [2] 7.02% | viability increase [3] 1.09% | viability [4] 101% | viability [5] 105% | inhibition [6] 1.54% | RAM network inhibition [7] 4.84%

COC(=O)C1=C(C)NC(=O)NC1c1cn(-c2ccccc2)nc1-c1cccs1 (stereo not given)
inactive: growth inhibition [1] 1.5% | growth inhibition [2] 7.83% | viability increase [3] -1.94% | viability [4] 85.6% | viability [5] 82.4% | inhibition [6] 2.37% | RAM network inhibition [7] 5.72%

CN1CCc2c(sc(NC(=O)c3ccc(S(=O)(=O)N4CCOCC4)cc3)c2C(N)=O)C1
inactive: growth inhibition [1] -5.07% | growth inhibition [2] -4.6% | viability increase [3] -0.65% | viability [4] 111% | viability [5] 103% | inhibition [6] -0.19% | RAM network inhibition [7] 7.28%

O=C(COc1cc(=O)n2c(n1)SCCC2)c1ccccc1
inactive: growth inhibition [1] -6.77% | growth inhibition [2] -2.62% | viability increase [3] -1.08% | viability [4] 102% | viability [5] 92.7% | inhibition [6] 1.56% | RAM network inhibition [7] 1.89%

CSc1cc(/C=N/O)c(SC)s1
inactive: growth inhibition [1] -6.62% | growth inhibition [2] 1.13% | viability increase [3] -3.3% | viability [4] 97.3% | viability [5] 95.9% | inhibition [6] 0.395% | RAM network inhibition [7] -1.95%

CC(=O)c1ccc(-n2nncc2C(C)(C)C)cc1
inactive: growth inhibition [1] -3.02% | growth inhibition [2] -2.67% | viability increase [3] -0.85% | viability [4] 98.6% | viability [5] 99.5% | inhibition [6] 1.47% | RAM network inhibition [7] 0.78%

Nc1nonc1-n1nncc1-c1ccccc1
inactive: growth inhibition [1] -8.35% | growth inhibition [2] -13.6% | viability increase [3] -1.04% | viability [4] 92.4% | viability [5] 96.7% | inhibition [6] 1.67% | RAM network inhibition [7] 1.25%

C=CCn1c(SCCC#N)nnc1-c1ccncc1
inactive: growth inhibition [1] -5.01% | growth inhibition [2] -18.7% | viability increase [3] -3.07% | viability [4] 100% | viability [5] 93.4% | inhibition [6] 1.88% | RAM network inhibition [7] -0.94%

CCOc1ccc(N(CC(=O)NCc2ccccc2)S(=O)(=O)c2c(C)noc2C)cc1
inactive: growth inhibition [1] -21.6% | growth inhibition [2] -21.6% | viability increase [3] -0.68% | viability [4] 101% | viability [5] 95.1% | inhibition [6] 4.04% | RAM network inhibition [7] 3.95%

CC(C)CCNC(=O)c1ccc2c(c1)N(Cc1ccccc1)C(=O)CS2=O (stereo not given)
inactive: growth inhibition [1] -0.755% | growth inhibition [2] 4.24% | viability increase [3] 1.95% | viability [4] 104% | viability [5] 94% | inhibition [6] 0.275% | RAM network inhibition [7] 1.41%

CCCC(=O)NCCc1cc2ccc(C)c(C)c2[nH]c1=O
inactive: growth inhibition [1] -13% | growth inhibition [2] -25.4% | viability increase [3] -1.61% | viability [4] 103% | viability [5] 97.6% | inhibition [6] 1.91% | RAM network inhibition [7] 4%
